Entries after “also recorded” stand apart in the source; their conditions may differ.
Tests used:
[1] = test system: Rap1 geranylgeranylation; test: Gel-shift assay; assay type: cell-based, human; conditions: MiaPaca‐2 cells, 48 hours, 30 and 100 µM
How it was run: (§1)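 MiaPaCa2 cells were grown in DMEM with 10% heat-inactivated FBS and 1% penicillin-streptomycin. They were treated 48 h with vehicle or test compound at 30 and 100 µM; the positive control, a dual FTase/GGTase I inhibitor, was used at 10 and 30 µM. Cells were PBS-washed and lysed with protease and phosphatase inhibitors. Lysates ran on 4–20% SDS-PAGE gel-shift blots, probed with anti-K-Ras or anti-Rap1A+B, plus anti-vinculin.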

[2] = target: recombinant FTase (Homo sapiens, UniProt P49354+P49356); test: Fluorescent in vitro FTase inhibition assay; assay type: biochemical; conditions: for selectivity for FTase over GGTase I: ratio of K i values GGTase I / FTase
Sequence of recombinant FTase (P49356 whole entry, one chain of several): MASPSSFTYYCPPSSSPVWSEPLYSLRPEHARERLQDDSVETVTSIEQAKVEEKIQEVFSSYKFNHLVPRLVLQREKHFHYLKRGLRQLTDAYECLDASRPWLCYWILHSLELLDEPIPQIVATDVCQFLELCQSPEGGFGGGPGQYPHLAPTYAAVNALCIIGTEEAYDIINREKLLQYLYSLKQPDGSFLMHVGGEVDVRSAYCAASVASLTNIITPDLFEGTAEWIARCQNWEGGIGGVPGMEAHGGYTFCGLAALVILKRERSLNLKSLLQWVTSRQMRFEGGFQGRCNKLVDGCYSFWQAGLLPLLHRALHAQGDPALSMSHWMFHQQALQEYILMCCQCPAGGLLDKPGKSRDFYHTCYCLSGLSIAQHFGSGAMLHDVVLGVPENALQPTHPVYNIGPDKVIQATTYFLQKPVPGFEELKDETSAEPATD
How it was run: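 Recombinant FTase (25–37 nM) was reacted with dansyl-labelled K-Ras4B C-terminal peptide (1 µM) and FPP (5 µM), with test compound at 0–500 µM. Enzyme, substrates and compound were spotted separately, then buffer was added to start the reaction. Fluorescence (ex 340/em 520 nm) was followed for 5 min. n = 3, SEM.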

[3] = target: recombinant GGTase I (Homo sapiens, UniProt P49354+P53609); test: Fluorescent in vitro GGTase I inhibition assay; assay type: biochemical
Sequence of recombinant GGTase I (P53609 whole entry, one chain of several): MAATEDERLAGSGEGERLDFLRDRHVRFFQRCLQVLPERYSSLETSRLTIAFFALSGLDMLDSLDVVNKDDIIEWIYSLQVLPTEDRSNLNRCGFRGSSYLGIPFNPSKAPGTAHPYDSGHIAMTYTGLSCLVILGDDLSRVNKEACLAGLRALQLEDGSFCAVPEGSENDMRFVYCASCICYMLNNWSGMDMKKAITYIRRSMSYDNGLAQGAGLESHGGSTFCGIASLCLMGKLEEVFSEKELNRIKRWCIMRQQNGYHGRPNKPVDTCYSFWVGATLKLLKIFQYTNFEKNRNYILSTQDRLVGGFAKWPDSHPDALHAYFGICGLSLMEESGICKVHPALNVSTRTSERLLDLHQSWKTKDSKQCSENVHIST
How it was run: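 Recombinant GGTase I (25–37 nM) was run with dansyl-labelled K-Ras C-terminal peptide (1 µM) and test compound at 0–500 µM. GGPP was diluted to a 110 µM working stock before use. Buffer was 50 mM Tris-HCl pH 7.5 with MgCl2, ZnCl2, dodecyl maltoside and DTT, at 37 °C. Fluorescence kinetics (ex 340/em 520 nm) were recorded over 5 min. n = 3, SEM.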

[4] = test system: MiaPaCa2 cells; test: Antiproliferative activity, trypan blue cell viability assay; assay type: cell-based, human; conditions: for IC50: Homo sapiens, MIA PaCa-2, 72 h, read-out: IC50, antiproliferation activity
How it was run: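 MiaPaCa2 cells (K-Ras G12C) seeded at 1×10³ cells/well and left overnight at 37 °C, 5% CO2. Next day they were given various concentrations of test compound and incubated 72 h at 37 °C, 5% CO2. A trypan blue assay followed, […]. Sotorasib served as positive control. n = 3, mean ± SEM.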

[5] = test system: K‐Ras prenylation; test: Gel-shift assay; assay type: cell-based, human; conditions: MiaPaca‐2 cells, 48 hours, 30 and 100 µM
How it was run: as §1

Row | SMILES | IC50 [2] [nM] | Ki [2] [nM] | IC50 [3] [nM] | Ki [3] [nM] | also measured
1 | COC(=O)[C@H](CCSC)NC(=O)NC1(c2ccccc2)CCN(Cc2cncn2Cc2ccc(-n3cc(COCCCCCCNC(=O)c4ccc(NC(=N)N)cc4)nn3)cc2)CC1 [Compound 4d, Methyl ((1‐((1‐(4‐(4‐(((6‐(4‐guanidinobenzamido)hexyl)oxy)methyl)‐1H‐1,2,3‐triazol‐1‐yl)benzyl)‐1H‐imidazol‐5‐yl)methyl)‐4‐phenylpiperidin‐4‐yl)carbamoyl)‐L‐methioninate] |  |  |  |  | inhibition of geranylgeranylation (processing) of Rap1 in cells [1]: did not inhibit
2 | CSCC[C@H](NC(=O)NC1(c2ccccc2)CCN(Cc2cncn2Cc2ccc(-n3cc(COCCCCCCNC(=O)c4ccc(NC(=N)N)cc4)nn3)cc2)CC1)C(=O)O [Compound 5d, ((1‐((1‐(4‐(4‐(((6‐(4‐Guanidinobenzamido)hexyl)oxy)methyl)‐1H‐1,2,3‐triazol‐1‐yl)benzyl)‐1H‐imidazol‐5‐yl)methyl)‐4‐phenylpiperidin‐4‐yl)carbamoyl)‐L‐methionine] | 300 | 1.8 ± 0.4 | 96 | 3.1 ± 0.5 | 
3 | CSCC[C@H](NC(=O)NC1(c2ccccc2)CCN(Cc2cncn2Cc2ccc(N=[N+]=[N-])cc2)CC1)C(=O)O [Compound 3, ((1‐((1‐(4‐Azidobenzyl)‐1H‐imidazol‐5‐yl)methyl)‐4‐phenylpiperidin‐4‐yl)carbamoyl)‐L‐methionine] | 350 | 2.1 ± 0.5 | 6480 | 210 | increase in potency for FTase compared to 1 ([2]; ratio of K i values): 376 fold; selectivity for FTase over GGTase I [2]: 100 fold
4 | CSCC[C@H](NC(=O)NC1(c2ccccc2)CCN(Cc2cncn2Cc2ccc(-n3cc(COCCCCCCN)nn3)cc2)CC1)C(=O)O [Compound 5b, ((1‐((1‐(4‐(4‐(((6‐Aminohexyl)oxy)methyl)‐1H‐1,2,3‐triazol‐1‐yl)benzyl)‐1H‐imidazol‐5‐yl)methyl)‐4‐phenylpiperidin‐4‐yl)carbamoyl)‐L‐methionine] | 630 | 3.8 ± 1.1 | 2400 | 77 ± 51 | selectivity for FTase over GGTase I [2]: 20 fold
5 | CSCC[C@H](NC(=O)NC1(c2ccccc2)CCN(Cc2cncn2Cc2ccc(-n3cc(COCCCCCCNC(=O)c4ccc(C(=N)N)cc4)nn3)cc2)CC1)C(=O)O [Compound 5e, ((1‐((1‐(4‐(4‐(((6‐(4‐Carbamimidoylbenzamido)hexyl)oxy)methyl)‐1H‐1,2,3‐triazol‐1‐yl)benzyl)‐1H‐imidazol‐5‐yl)methyl)‐4‐phenylpiperidin‐4‐yl)carbamoyl)‐L‐methionine] | 330 | 2 ± 0.2 | 530 | 17 ± 5 | 
6 | C=CC(=O)N1CCN(c2nc(=O)n(-c3c(C)ccnc3C(C)C)c3nc(-c4c(O)cccc4F)c(F)cc23)[C@@H](C)C1 [sotorasib, reference compound] |  |  |  |  | IC50 [4]: 10 to 100 nM
7 | COC(=O)[C@H](CCSC)NC(=O)NC1(c2ccccc2)CCN(Cc2cncn2Cc2ccc(-n3cc(COCCCCCCNC(=O)c4ccc(C(=N)N)cc4)nn3)cc2)CC1 [Compound 4e, Methyl ((1‐((1‐(4‐(4‐(((6‐(4‐carbamimidoylbenzamido)hexyl)oxy)methyl)‐1H‐1,2,3‐triazol‐1‐yl)benzyl)‐1H‐imidazol‐5‐yl)methyl)‐4‐phenylpiperidin‐4‐yl)carbamoyl)‐L‐methioninate] |  |  |  |  | inhibition of geranylgeranylation (processing) of Rap1 in cells [1]: did not inhibit
8 | C#CCOCCCCCCNC(=N)N [Compound 12, 1‐(6‐(Prop‐2‐yn‐1‐yloxy)hexyl)guanidine] | > 500000 |  |  |  | 
9 | CSCC[C@H](NC(=O)NC1(c2ccccc2)CCN(Cc2cncn2Cc2ccc(-n3cc(COCCCCCCNC(=N)N)nn3)cc2)CC1)C(=O)O [Compound 5a, ((1‐((1‐(4‐(4‐(((6‐Guanidinohexyl)oxy)methyl)‐1H‐1,2,3‐triazol‐1‐yl)benzyl)‐1H‐imidazol‐5‐yl)methyl)‐4‐phenylpiperidin‐4‐yl)carbamoyl)‐L‐methionine] | 290 | 1.7 ± 0.5 | 7840 | 250 ± 50 | selectivity for FTase over GGTase I [2]: 147 fold
10 | COC(=O)[C@H](CCSC)NC(=O)NC1(c2ccccc2)CCN(Cc2cncn2Cc2ccc(-n3cc(COCCCCCCNC(=O)c4ccc(N)cc4)nn3)cc2)CC1 [Compound 4c, Methyl ((1‐((1‐(4‐(4‐(((6‐(4‐aminobenzamido)hexyl)oxy)methyl)‐1H‐1,2,3‐triazol‐1‐yl)benzyl)‐1H‐imidazol‐5‐yl)methyl)‐4‐phenylpiperidin‐4‐yl)carbamoyl)‐L‐methioninate] |  |  |  |  | inhibition of geranylgeranylation (processing) of Rap1 in cells [1]: inhibited; also recorded: more potent than 2; also recorded: inhibit the processing; also recorded: disrupt the processing; inhibition of prenylation (processing) of K‐Ras in cells [5]: able to inhibit; also recorded: inhibit the processing; also recorded: disrupt the processing
11 | CSCC[C@H](NC(=O)NC1(c2ccccc2)CCN(Cc2cncn2Cc2ccc(-n3cc(COCCCCCCNC(=O)c4ccc(N)cc4)nn3)cc2)CC1)C(=O)O [Compound 5c, ((1‐((1‐(4‐(4‐(((6‐(4‐Aminobenzamido)hexyl)oxy)methyl)‐1H‐1,2,3‐triazol‐1‐yl)benzyl)‐1H‐imidazol‐5‐yl)methyl)‐4‐phenylpiperidin‐4‐yl)carbamoyl)‐L‐methionine] | 752 | 4.6 ± 0.08 | 90 | 2.9 ± 0.7 | 
12 | C#CCOCCCCCCNC(=O)c1ccc(C(=N)N)cc1 [Compound 13, 4‐Carbamimidoyl‐N‐(6‐(prop‐2‐yn‐1‐yloxy)hexyl)benzamide] | > 500000 |  | > 500000 |  | antiproliferative activity (result in words) ([4]; MiaPaCa2 cells, 72 hours, trypan blue assay): inactive
13 | COC(=O)[C@H](CCSC)NC(=O)NC1(c2ccccc2)CCN(Cc2cncn2Cc2ccc(N=[N+]=[N-])cc2)CC1 [Compound 2, Methyl ((1‐((1‐(4‐azidobenzyl)‐1H‐imidazol‐5‐yl)methyl)‐4‐phenylpiperidin‐4‐yl)carbamoyl)‐L‐methioninate] |  |  |  |  | inhibition of geranylgeranylation (processing) of Rap1 in cells [1]: inhibited; also recorded: inhibit the processing; inhibition of prenylation (processing) of K‐Ras in cells [5]: able to inhibit; also recorded: inhibit the processing; IC50 [4]: 100 to 1000 nM; IC50 relative to that of sotorasib ([4]; MiaPaCa2 cells, 72 hours): approximately 10 fold
14 | CSCC[C@H](NC(=O)NC1(c2ccccc2)CCN(Cc2cnc[nH]2)CC1)C(=O)O [Compound 1, ((1‐((1H‐Imidazol‐5‐yl)methyl)‐4‐phenylpiperidin‐4‐yl)carbamoyl)‐L‐methionine] |  | 790 ± 45 | > 500000 |  | 

Reference: paper PMC12080315 (Chemistry (Weinheim an Der Bergstrasse, Germany), 2025)
